Source: ChEMBL document CHEMBL4052603, “Branimycins B and C, Antibiotics Produced by the Abyssal Actinobacterium Pseudonocardia carboxydivorans M-227” (2017)
Converted amounts (≈) assume the structure as drawn.

Assays:
Type in all cases: functional
Enterococcus faecium = test: Antibacterial activity against Enterococcus faecium 10701 by CLSI method
Procedure, shortened: (§1)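 CLSI susceptibility testing on Mueller-Hinton agar; clinical isolates came from patients with infections.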

Streptococcus pyogenes = test: Antibacterial activity against Streptococcus pyogenes 81293 by CLSI method
Procedure, shortened: (§2)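 CLSI procedure on Mueller-Hinton agar, supplemented per CLSI conditions for S. pneumoniae, S. pyogenes and N. meningitidis.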

Klebsiella pneumoniae = test: Antibacterial activity against Klebsiella pneumoniae ATCC 700603 by CLSI method
Staphylococcus aureus [1] = test: Antibacterial activity against Staphylococcus aureus 11497 by CLSI method; procedure, shortened: as §1
Staphylococcus aureus [2] = test: Antibacterial activity against Staphylococcus aureus ATCC 25923 by CLSI method; procedure, shortened: as §1
Enterococcus faecalis [3] = test: Antibacterial activity against Enterococcus faecalis ATCC 51299 by CLSI method; procedure, shortened: as §1
Staphylococcus aureus [4] = test: Antibacterial activity against Staphylococcus aureus ATCC 6538P by CLSI method; procedure, shortened: as §1
[5] = system: Mycobacterium tuberculosis; test: Antibacterial activity against Mycobacterium tuberculosis MDR-1 by CLSI method
Procedure, shortened: (§3)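 Agar proportion method for slowly growing mycobacteria on Middlebrook 7H10 agar supplemented with 10% OADC and 0.5% glycerol.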

Acinetobacter baumannii = test: Antibacterial activity against Acinetobacter baumannii MB5973 after 20 hrs by spectrophotometric method; conditions: MB5973, 20 h
Staphylococcus aureus [6] = test: Antibacterial activity against methicillin-resistant Staphylococcus aureus MB5393 by CLSI method
Procedure, shortened: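 Broth microdilution: 90 μL diluted inoculum plus 8.4 μL medium (LB or BHI) and 1.6 μL compound dilution. Compounds tested as 2-fold serial dilutions from 160 to 0.31 μg/mL, in triplicate. Vancomycin (32 to 4 μg/mL) served as positive control and amphotericin B (16 to 0.25 μg/mL) as negative control.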

[7] = system: Corynebacterium urealyticum; test: Antibacterial activity against Corynebacterium urealyticum 1492 by CLSI method
Procedure, shortened: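 CLSI procedure on trypticasein soy agar with 5% sheep blood.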

Escherichia coli [8] = test: Antibacterial activity against Escherichia coli ESS by CLSI method; procedure, shortened: as §1
Bacteroides fragilis [9] = test: Antibacterial activity against Bacteroides fragilis 61592 by CLSI method
Bacteroides fragilis [10] = test: Antibacterial activity against Bacteroides fragilis ATCC 25285 by CLSI method
Staphylococcus aureus [11] = test: Antibacterial activity against methicillin-sensitive Staphylococcus aureus MB2865 by CLSI method
Procedure, shortened: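 MSSA MB2865 tested with diluted inoculum mixed with medium (LB or BHI) plus compound dilution. Twofold serial dilutions from 160 to 0.31 μg/mL, in triplicate. Penicillin G (0.312 to 0.039 μg/mL) was the positive control and amphotericin B (16 to 0.25 μg/mL) the negative control.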

Micrococcus luteus = test: Antibacterial activity against Micrococcus luteus ATCC 14452 by CLSI method; procedure, shortened: as §1
[12] = system: Mycobacterium tuberculosis; test: Antibacterial activity against Mycobacterium tuberculosis H37Rv by CLSI method; procedure, shortened: as §3
[13] = system: Mycobacterium tuberculosis; test: Antibacterial activity against Mycobacterium tuberculosis MDR-2 by CLSI method; procedure, shortened: as §3
Staphylococcus aureus [14] = test: Antibacterial activity against Staphylococcus aureus ATCC 43300 by CLSI method
Pseudomonas aeruginosa = test: Antibacterial activity against Pseudomonas aeruginosa PAO1 after 20 hrs by spectrophotometric method; conditions: PAO1, 20 h
Streptococcus pneumoniae = test: Antibacterial activity against Streptococcus pneumoniae 64412 by CLSI method; procedure, shortened: as §2
Haemophilus influenzae [15] = test: Antibacterial activity against Haemophilus influenzae 10996 by CLSI method; procedure, shortened: as §1
Enterococcus faecalis [16] = test: Antibacterial activity against Enterococcus faecalis 10544 by CLSI method; procedure, shortened: as §1
Haemophilus influenzae [17] = test: Antibacterial activity against Haemophilus influenzae ATCC 49247 by CLSI method
Neisseria meningitidis = test: Antibacterial activity against Neisseria meningitidis 71327 by CLSI method; procedure, shortened: as §2
Escherichia coli [18] = test: Antibacterial activity against Escherichia coli MB2884 after 20 hrs by spectrophotometric method; conditions: MB2884, 20 h
Clostridium perfringens = test: Antibacterial activity against Clostridium perfringens 103281 by CLSI method
Enterococcus faecalis [19] = test: Antibacterial activity against Enterococcus faecalis ATCC 29212 by CLSI method; procedure, shortened: as §1

Structure (SMILES)	MIC (Enterococcus faecium) [µg/mL]	MIC (Streptococcus pyogenes) [µg/mL]	MIC (Klebsiella pneumoniae) [µg/mL]	MIC (Staphylococcus aureus [1]) [µg/mL]	MIC (Staphylococcus aureus [2]) [µg/mL]	MIC (Enterococcus faecalis [3]) [µg/mL]	MIC (Staphylococcus aureus [4]) [µg/mL]	MIC [5] [µg/mL]	MIC (Acinetobacter baumannii) [µg/mL]	MIC (Staphylococcus aureus [6]) [µg/mL]	MIC [7] [µg/mL]	MIC (Escherichia coli [8]) [µg/mL]	MIC (Bacteroides fragilis [9]) [µg/mL]	MIC (Bacteroides fragilis [10]) [µg/mL]	MIC (Staphylococcus aureus [11]) [µg/mL]	MIC (Micrococcus luteus) [µg/mL]	MIC [12] [µg/mL]	MIC [13] [µg/mL]	MIC (Staphylococcus aureus [14]) [µg/mL]	MIC (Pseudomonas aeruginosa) [µg/mL]	also measured
COC[C@H]1[C@@H](O)[C@@H]2O[C@@]34/C(C)=C/[C@@H](C)[C@@H]([C@H](O)CO)OC(=O)[C@H](COC)[C@H]3C=C[C@@H]2[C@H]4[C@@H]1O	> 64	> 128	> 80	> 64	64 (≈ 137 µM)	> 64	32 (≈ 68.3 µM)	> 32	> 80	20 to 40 (≈ 42.7 to 85.4 µM)	16 (≈ 34.1 µM)	128 (≈ 273 µM)	> 128	128 (≈ 273 µM)	80 (≈ 171 µM)	16 (≈ 34.1 µM)	> 32	> 32	> 64	> 80	MIC (Streptococcus pneumoniae): > 128 µg/mL; MIC (Haemophilus influenzae [15]): > 64 µg/mL; MIC (Enterococcus faecalis [16]): 64 µg/mL (≈ 137 µM); MIC (Haemophilus influenzae [17]): > 64 µg/mL; MIC (Neisseria meningitidis): 64 µg/mL (≈ 137 µM); MIC (Escherichia coli [18]): > 80 µg/mL; MIC (Clostridium perfringens): 16 µg/mL (≈ 34.1 µM); MIC (Enterococcus faecalis [19]): > 64 µg/mL
COC[C@H]1C(=O)O[C@H]([C@H](O)CO)[C@H](C)/C=C(\C)[C@@]23O[C@H]4[C@H](O)[C@H](C)[C@@H](O)[C@@H]2[C@H]4C=C[C@H]13	> 64	> 128	> 80	> 64	> 64	> 64	> 128	> 32	> 80	> 160	8 (≈ 18.2 µM)	64 (≈ 146 µM)	128 (≈ 292 µM)	32 (≈ 73 µM)	> 160	1 (≈ 2.28 µM)	> 32	> 32	> 64	> 80	MIC (Streptococcus pneumoniae): > 128 µg/mL; MIC (Haemophilus influenzae [15]): > 64 µg/mL; MIC (Enterococcus faecalis [16]): > 64 µg/mL; MIC (Haemophilus influenzae [17]): 32 µg/mL (≈ 73 µM); MIC (Neisseria meningitidis): 32 µg/mL (≈ 73 µM); MIC (Escherichia coli [18]): > 80 µg/mL; MIC (Clostridium perfringens): 32 µg/mL (≈ 73 µM); MIC (Enterococcus faecalis [19]): > 64 µg/mL
